Measurements reported in ChEMBL document CHEMBL3808289, “Discovery of a Selective Series of Inhibitors of Plasmodium falciparum HDACs” (ACS Med Chem Lett, 2016).
pEC50, pIC50: −log10 of the molar value. Active and inactive are the calls of the source. No cut-off for these calls is given here.

Tests used:
Plasmodium falciparum = test: Antimalarial activity against Plasmodium falciparum 3D7 infected human erythrocytes assessed as parasite growth inhibition after 72 hrs by spectrophotometry; assay type: functional, organism-based; settings: 3D7, 72 h
Outline: (§1)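 Cell-based read-outs (parasite growth in erythrocytes; class I HDAC activity in HeLa) were run with multiple repetitions of each assay to limit variability.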

[1] = target: T1, Protein deacetylase HDAC6 (Homo sapiens) (UniProt Q9UBN7); test: Inhibition of human HDAC6 at 5 uM
T1 sequence (whole entry): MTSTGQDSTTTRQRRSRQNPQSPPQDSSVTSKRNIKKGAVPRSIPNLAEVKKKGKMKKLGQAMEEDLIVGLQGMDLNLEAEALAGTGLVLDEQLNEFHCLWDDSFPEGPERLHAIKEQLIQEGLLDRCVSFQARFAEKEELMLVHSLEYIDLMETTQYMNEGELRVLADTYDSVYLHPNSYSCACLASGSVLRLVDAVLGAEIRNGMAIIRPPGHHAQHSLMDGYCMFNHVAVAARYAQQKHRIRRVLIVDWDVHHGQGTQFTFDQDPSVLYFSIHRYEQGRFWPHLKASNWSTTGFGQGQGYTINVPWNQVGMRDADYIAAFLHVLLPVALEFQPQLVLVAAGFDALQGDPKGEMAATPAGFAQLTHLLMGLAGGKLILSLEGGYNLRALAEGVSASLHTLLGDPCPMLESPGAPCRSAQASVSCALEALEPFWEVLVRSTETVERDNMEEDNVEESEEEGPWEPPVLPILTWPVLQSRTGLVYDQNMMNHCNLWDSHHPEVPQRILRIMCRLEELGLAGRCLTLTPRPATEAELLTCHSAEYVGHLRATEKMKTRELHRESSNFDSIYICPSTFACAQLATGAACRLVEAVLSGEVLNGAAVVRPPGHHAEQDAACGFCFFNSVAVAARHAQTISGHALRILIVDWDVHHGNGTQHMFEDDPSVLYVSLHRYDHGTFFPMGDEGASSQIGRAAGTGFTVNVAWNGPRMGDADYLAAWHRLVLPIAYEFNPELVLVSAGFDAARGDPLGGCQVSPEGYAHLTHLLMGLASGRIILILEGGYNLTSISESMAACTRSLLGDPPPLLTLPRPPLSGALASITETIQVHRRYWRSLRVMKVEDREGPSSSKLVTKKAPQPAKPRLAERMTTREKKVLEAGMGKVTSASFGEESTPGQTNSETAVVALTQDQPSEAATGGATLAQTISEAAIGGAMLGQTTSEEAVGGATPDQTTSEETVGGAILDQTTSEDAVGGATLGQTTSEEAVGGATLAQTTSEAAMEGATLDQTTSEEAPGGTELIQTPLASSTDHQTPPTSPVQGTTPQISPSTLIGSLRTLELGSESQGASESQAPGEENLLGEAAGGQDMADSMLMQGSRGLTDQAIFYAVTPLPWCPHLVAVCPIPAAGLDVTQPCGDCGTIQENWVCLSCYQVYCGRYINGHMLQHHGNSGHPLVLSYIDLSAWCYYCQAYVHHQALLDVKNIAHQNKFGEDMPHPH

[2] = target: Histone deacetylase 4 (Homo sapiens) (UniProt P56524); test: Inhibition of human HDAC4 at 5 uM
Sequence of Histone deacetylase 4 (Homo sapiens) (P56524 whole entry): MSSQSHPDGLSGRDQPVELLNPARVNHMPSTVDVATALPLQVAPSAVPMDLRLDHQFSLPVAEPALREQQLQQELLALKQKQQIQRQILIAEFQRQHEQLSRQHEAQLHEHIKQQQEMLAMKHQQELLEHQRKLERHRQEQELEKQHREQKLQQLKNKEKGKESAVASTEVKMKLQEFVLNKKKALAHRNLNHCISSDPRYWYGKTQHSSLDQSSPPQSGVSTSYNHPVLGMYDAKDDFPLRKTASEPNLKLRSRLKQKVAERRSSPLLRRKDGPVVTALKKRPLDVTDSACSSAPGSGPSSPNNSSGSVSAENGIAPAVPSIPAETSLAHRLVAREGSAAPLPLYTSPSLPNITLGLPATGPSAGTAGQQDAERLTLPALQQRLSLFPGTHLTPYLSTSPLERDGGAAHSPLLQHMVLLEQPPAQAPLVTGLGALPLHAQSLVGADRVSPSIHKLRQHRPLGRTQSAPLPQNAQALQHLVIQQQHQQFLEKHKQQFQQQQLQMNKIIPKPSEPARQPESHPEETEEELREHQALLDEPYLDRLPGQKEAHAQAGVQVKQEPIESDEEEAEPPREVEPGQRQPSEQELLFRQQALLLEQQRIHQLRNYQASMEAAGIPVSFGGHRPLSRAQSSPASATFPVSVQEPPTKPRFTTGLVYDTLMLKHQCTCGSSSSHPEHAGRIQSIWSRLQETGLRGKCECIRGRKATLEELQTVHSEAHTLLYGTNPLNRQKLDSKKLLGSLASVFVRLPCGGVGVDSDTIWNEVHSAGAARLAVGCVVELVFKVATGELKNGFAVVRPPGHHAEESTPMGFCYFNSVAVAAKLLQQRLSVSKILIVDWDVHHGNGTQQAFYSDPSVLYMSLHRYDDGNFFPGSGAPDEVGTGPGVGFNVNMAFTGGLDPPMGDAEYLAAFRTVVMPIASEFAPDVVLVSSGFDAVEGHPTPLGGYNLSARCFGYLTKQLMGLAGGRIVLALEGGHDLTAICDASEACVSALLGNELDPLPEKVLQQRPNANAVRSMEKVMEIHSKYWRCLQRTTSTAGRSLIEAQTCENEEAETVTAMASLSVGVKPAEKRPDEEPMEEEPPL

[3] = Cytotoxicity against human HeLa cells assessed as cell viability after 72 hrs by CellTiter-Glo assay; assay type: cell-based
[4] = Intrinsic clearance in CD1 mouse liver microsomes at 1 uM by LC-MS/MS analysis; assay type: ADME; settings: read-out: CLH
Histone deacetylase 3 = Histone deacetylase 3 (Homo sapiens, UniProt O15379); test: Inhibition of human HDAC3
Sequence of Histone deacetylase 3 (O15379 whole entry): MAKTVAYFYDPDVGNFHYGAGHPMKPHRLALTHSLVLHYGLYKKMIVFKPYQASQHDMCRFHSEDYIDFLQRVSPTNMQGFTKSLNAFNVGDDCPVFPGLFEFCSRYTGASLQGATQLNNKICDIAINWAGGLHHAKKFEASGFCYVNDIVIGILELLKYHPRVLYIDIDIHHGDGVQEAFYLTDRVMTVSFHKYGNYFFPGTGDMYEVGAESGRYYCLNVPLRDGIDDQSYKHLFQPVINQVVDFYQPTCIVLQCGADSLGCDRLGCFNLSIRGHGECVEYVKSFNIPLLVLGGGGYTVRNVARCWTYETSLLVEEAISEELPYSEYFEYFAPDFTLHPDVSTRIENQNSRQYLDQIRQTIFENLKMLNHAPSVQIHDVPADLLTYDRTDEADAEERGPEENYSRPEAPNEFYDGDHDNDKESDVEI
Outline: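 HDAC3 was measured within a human HDAC enzyme panel (HDAC1–7 and 9), with concentrations tested up to 5 μM.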

[5] = Cytotoxicity against human HUVEC cells assessed as cell viability after 72 hrs by CellTiter-Glo assay; assay type: cell-based
[6] = Clearance in NMRI mouse plasma 2 mg/kg, iv by LC-MS/MS analysis; assay type: ADME, organism-based
[7] = Inhibition of class 1 histone deacetylase in human HeLa cells using FLUOR DE LYS as fluorescent substrate after 4 hrs by spectrophotometry; assay type: cell-based; outline: as §1
[8] = target: T2, Histone deacetylase 7 (Homo sapiens) (UniProt Q8WUI4); test: Inhibition of human HDAC7 at 5 uM
T2 sequence (whole entry): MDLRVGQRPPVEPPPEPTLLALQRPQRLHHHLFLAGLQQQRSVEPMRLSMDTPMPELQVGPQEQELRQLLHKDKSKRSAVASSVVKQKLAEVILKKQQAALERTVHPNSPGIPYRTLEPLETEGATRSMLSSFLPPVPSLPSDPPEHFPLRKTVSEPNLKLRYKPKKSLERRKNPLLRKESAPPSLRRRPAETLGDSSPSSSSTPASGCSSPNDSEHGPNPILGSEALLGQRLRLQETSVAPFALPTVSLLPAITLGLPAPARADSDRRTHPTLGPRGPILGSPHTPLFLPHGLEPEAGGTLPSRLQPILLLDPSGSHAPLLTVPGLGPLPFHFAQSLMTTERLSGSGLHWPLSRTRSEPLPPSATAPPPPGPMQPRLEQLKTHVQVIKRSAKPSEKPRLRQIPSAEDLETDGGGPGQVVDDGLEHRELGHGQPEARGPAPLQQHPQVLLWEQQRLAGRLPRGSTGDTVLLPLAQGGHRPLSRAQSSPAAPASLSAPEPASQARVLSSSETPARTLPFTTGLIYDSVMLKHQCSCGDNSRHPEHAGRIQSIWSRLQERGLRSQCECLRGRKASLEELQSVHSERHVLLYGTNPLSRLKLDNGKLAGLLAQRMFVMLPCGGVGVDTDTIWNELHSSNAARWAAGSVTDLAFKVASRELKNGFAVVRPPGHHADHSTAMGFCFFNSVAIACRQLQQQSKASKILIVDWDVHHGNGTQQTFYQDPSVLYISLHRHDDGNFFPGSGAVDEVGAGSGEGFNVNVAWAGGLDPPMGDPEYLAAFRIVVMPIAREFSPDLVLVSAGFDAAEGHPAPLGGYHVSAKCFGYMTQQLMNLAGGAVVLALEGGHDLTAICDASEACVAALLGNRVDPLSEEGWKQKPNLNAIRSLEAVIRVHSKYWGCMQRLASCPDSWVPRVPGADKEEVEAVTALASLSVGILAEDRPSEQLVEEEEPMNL

[9] = target: Histone deacetylase 9 (Homo sapiens) (UniProt Q9UKV0); test: Inhibition of human HDAC9 at 5 uM
Sequence of Histone deacetylase 9 (Homo sapiens) (Q9UKV0 whole entry): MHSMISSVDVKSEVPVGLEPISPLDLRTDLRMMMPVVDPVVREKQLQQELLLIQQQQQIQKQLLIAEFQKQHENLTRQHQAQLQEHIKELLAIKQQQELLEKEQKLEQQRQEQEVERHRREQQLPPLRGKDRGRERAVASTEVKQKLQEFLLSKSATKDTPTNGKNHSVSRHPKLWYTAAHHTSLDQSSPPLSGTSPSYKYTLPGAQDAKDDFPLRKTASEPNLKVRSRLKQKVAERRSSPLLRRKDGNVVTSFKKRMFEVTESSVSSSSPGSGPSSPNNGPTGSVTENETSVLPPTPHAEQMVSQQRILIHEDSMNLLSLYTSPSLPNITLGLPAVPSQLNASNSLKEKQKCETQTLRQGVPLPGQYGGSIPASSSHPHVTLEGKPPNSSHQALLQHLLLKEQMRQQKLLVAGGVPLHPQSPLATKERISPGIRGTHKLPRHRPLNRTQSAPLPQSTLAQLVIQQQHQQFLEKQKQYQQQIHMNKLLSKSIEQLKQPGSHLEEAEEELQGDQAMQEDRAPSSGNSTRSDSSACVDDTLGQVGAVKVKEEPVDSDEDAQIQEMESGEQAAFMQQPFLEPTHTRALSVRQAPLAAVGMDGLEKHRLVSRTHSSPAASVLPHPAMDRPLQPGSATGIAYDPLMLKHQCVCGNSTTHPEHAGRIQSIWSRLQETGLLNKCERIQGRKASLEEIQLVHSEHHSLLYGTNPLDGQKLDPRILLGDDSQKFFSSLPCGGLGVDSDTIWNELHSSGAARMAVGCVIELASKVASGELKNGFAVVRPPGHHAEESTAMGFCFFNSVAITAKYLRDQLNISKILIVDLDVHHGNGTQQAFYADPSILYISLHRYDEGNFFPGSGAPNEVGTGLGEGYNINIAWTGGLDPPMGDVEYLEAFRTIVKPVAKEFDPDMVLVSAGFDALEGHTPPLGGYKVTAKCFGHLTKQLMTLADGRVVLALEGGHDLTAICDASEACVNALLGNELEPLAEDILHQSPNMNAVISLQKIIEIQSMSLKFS

Histone deacetylase 1 [10] = target: T3, Histone deacetylase 1 (Homo sapiens, UniProt Q13547); test: Inhibition of human HDAC1 at 5 uM
T3 sequence (Q13547 whole entry): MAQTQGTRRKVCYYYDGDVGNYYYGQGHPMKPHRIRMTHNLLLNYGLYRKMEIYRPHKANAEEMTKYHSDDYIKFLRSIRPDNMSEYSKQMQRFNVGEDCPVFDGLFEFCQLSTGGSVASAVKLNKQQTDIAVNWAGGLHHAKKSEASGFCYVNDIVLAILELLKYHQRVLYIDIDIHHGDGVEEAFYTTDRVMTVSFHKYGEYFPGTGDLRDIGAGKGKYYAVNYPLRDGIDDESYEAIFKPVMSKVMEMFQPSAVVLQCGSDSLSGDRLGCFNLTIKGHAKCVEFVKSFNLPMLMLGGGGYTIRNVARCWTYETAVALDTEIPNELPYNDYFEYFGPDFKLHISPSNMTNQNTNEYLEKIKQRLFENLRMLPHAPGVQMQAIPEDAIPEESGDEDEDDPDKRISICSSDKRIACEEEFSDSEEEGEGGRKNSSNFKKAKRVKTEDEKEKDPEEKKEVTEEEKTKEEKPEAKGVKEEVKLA

[11] = target: Histone deacetylase 5 (Homo sapiens) (UniProt Q9UQL6); test: Inhibition of human HDAC5 at 5 uM
Sequence of Histone deacetylase 5 (Homo sapiens) (Q9UQL6 whole entry): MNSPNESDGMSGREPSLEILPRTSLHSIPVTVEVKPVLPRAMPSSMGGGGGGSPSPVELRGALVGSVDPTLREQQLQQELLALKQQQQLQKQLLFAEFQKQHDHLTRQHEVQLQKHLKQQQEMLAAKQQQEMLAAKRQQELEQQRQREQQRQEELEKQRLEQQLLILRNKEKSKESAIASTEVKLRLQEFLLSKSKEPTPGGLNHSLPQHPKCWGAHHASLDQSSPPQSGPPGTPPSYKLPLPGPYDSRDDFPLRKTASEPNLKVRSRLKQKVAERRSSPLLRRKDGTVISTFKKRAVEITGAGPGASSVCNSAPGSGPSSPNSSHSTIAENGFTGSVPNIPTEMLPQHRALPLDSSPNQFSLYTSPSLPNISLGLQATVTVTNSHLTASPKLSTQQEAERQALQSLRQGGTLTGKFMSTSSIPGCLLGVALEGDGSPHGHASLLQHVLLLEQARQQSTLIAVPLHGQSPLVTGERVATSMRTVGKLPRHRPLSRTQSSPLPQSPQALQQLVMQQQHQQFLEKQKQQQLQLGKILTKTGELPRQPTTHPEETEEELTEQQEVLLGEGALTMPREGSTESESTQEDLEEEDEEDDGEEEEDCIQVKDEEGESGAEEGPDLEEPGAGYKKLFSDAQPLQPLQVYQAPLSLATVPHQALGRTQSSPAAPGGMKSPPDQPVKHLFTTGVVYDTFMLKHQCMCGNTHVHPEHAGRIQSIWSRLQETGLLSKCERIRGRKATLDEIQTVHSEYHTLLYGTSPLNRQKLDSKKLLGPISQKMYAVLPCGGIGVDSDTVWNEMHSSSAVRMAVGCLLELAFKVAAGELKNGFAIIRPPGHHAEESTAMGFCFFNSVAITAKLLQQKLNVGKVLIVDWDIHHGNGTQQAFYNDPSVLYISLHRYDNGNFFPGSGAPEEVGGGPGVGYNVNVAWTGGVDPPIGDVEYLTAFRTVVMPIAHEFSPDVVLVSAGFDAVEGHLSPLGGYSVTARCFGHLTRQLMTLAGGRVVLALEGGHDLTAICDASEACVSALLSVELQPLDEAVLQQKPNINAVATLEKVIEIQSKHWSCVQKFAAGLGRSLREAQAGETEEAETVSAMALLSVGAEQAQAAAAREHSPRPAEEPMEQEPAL

Histone deacetylase 1 [12] = target: T3, Histone deacetylase 1; test: Inhibition of recombinant human His-tagged HDAC1 expressed in insect cells preincubated for 10 mins followed by addition of FLUOR DE LYS as fluorescent substrate measured after 1 hr by spectrophotometry
[13] = Intrinsic clearance in human liver microsomes at 1 uM by LC-MS/MS analysis; assay type: ADME; settings: read-out: CLH
[14] = Inhibition of HDAC1 in Plasmodium falciparum 3D7 infected in human erythrocytes assessed as histone H4 hyperacetylation at lysine8 residue by western blotting method; assay type: cell-based
Outline: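 P. falciparum parasites inside erythrocytes were treated with increasing compound concentrations. Histone H4 lysine 8 acetylation was analysed, and the concentration giving hyperacetylation was expressed as an EC50.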

[15] = target: Histone deacetylase 2 (Homo sapiens) (UniProt Q92769); test: Inhibition of human HDAC2 at 5 uM
Sequence of Histone deacetylase 2 (Homo sapiens) (Q92769 whole entry): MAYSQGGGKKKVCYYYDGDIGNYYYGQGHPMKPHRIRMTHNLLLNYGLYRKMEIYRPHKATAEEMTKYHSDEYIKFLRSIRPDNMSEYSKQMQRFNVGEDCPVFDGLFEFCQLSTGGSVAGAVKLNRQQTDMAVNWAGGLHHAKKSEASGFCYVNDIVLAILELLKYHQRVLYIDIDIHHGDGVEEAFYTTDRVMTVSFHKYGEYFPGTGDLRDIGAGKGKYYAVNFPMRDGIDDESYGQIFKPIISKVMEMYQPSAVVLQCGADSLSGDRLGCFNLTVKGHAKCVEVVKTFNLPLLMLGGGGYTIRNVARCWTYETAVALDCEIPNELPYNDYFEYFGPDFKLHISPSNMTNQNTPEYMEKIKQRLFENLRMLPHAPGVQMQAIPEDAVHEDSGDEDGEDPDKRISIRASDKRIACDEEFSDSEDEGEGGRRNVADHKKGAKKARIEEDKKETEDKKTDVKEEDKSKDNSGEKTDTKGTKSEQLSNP

[16] = Intrinsic clearance in Han Wistar rat liver microsomes at 1 uM by LC-MS/MS analysis; assay type: ADME; settings: read-out: CLH

With `CNC(=O)CCCCC[C@H](NC(=O)c1cncs1)c1ncc(-c2ccc(-c3ccn[nH]3)cc2)[nH]1` the pEC50 (Plasmodium falciparum) was 6.35, the inhibition [1] was “inactive” and the inhibition [2] was “inactive”. The CC50 at 72 h [3] was greater than 25 µM, the microsomal CLint at 1 µM [4] was 12 µL/min/mg and the pIC50 (Histone deacetylase 3) was 6.48. The CC50 at 72 h [5] was greater than 25 µM, the clearance [6] was 247 mL/min/kg and the pIC50 [7] was 4.78. For the same compound, the inhibition [8] was “inactive”, the inhibition [9] was “inactive” and the inhibition (Histone deacetylase 1 [10]) was “inactive”. The inhibition [11] was “inactive”, the pIC50 (Histone deacetylase 1 [12]) was 5.73 and the microsomal CLint at 1 µM [13] was 19 µL/min/mg. For the same compound, the pEC50 [14] was 6.46, the inhibition [15] was “inactive” and the microsomal CLint at 1 µM [16] was 27 µL/min/mg.
